Broadly, the GI50 is the concentration at which growth is held to half of that of the control. The low end stands for greater sensitivity of the cells, the high end for lower sensitivity of the cells.

Data on 9 compounds can be found in ChEMBL document CHEMBL1154725, “Synthesis and antitumor evaluation of novel diarylsulfonylurea derivatives: molecular modeling applications” (2010).

Holding throughout (assay type): functional
In assay [1] the test system is EKVX. As to the kind of experiment: Growth inhibition of human EKVX cells after 48 hrs. In short, it runs like this:
(§1)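 NCI in vitro human tumour cell line screen (about 60 lines, nine subpanels). Compounds dissolved in DMSO, diluted in phosphate-buffered saline (final DMSO under 1%), tested at five concentrations from 0.01 to 100, in duplicate wells. Cells at 6 × 10⁴ cells/mL, 37 °C, 5% CO₂, 48 h. GI50 (50% decrease in net growth) taken from log concentration versus % growth inhibition curves; subpanel values are subpanel mean-graph midpoints.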

Assay [2] concerns HCC 2998. As to the kind of experiment: Growth inhibition of human HCC2998 cells after 48 hrs. Particulars: HCC 2998, 48 h. In short, it runs like this: as §1
Assay [3] concerns UACC-257. As to the kind of experiment: Growth inhibition of human UACC257 cells after 48 hrs. Particulars: UACC-257, 48 h. Summed up:
as §1

Assay [4] concerns MCF7. As to the kind of experiment: Growth inhibition of human MCF7 cells after 48 hrs. The settings on record: MCF7, 48 h. In short, it runs like this:
as §1

Assay [5] deals with Leukemia cell. As to the kind of experiment: Growth inhibition of human Leukemia cells after 48 hrs. In short, it runs like this:
as §1

The subject of assay [6] is NSCLC. As to the kind of experiment: Growth inhibition of human NSCLC cell after 48 hrs. In short, it runs like this:
as §1

Assay [7] can be described thus: Growth inhibition of human Colon cancer cells after 48 hrs. Particulars: Cancer cell lines. Summed up:
as §1

Assay [8] is described as follows: Growth inhibition of human CNS cancer cells after 48 hrs. The settings on record: Cancer cell lines. Summed up:
as §1

The subject of assay [9] is Melanoma cell. As to the kind of experiment: Growth inhibition of human Melanoma cells after 48 hrs. In short, it runs like this:
as §1

Assay [10] is described as follows: Growth inhibition of human Ovarian cancer cells after 48 hrs. The settings on record: Cancer cell lines. In short, it runs like this:
as §1

Assay [11] can be described thus: Growth inhibition of human Renal cancer cells after 48 hrs. Particulars: Cancer cell lines. Summed up: as §1
Assay [12] can be described thus: Growth inhibition of human Prostate cancer cells after 48 hrs. The settings on record: Cancer cell lines. In short, it runs like this: as §1
Assay [13] in a line: Growth inhibition of human Breast cancer cells after 48 hrs. Particulars: Cancer cell lines. Summed up:
as §1

For assay [14], the system named is OVCAR-3. In words: Growth inhibition of human OVCAR-3 cells after 48 hrs. The settings on record: OVCAR-3, 48 h. In short, it runs like this:
as §1

For the compound `NNC(=O)c1c(NC(=O)NS(=O)(=O)c2ccccc2)sc2c1CCCCC2`, the GI50 in assay [1] is greater than 100 µM; in assay [2], 0.9 µM; in assay [3], 2.8 µM; in assay [4] it was 4.2 µM; in [5], 30.3 µM; in [6], 10.5 µM. The GI50 in [7] is 3.5 µM; in assay [8] it was greater than 100 µM; in assay [9], 4.5 µM; in assay [10] it was 1.5 µM; in assay [11] it was greater than 100 µM; in assay [12], 15.8 µM. Also, the GI50 in assay [13] is 4.5 µM; in [14] it was greater than 100 µM.

Turning to `O=c1[nH]c2sc3c(c2c(=O)n1S(=O)(=O)c1ccccc1)CCCCC3`, the GI50 in assay [1] was 3.8 µM; in [2] it was 19.5 µM; in assay [3] it was greater than 100 µM; in assay [4], greater than 100 µM; in [5], 42.2 µM; in assay [6], 9.3 µM. Besides, the GI50 in [7] turned out to be 20.5 µM; in assay [8], 81.3 µM; in assay [9], 26.2 µM; in assay [10], 34.2 µM; in assay [11] it was 50.2 µM; in [12], 34.2 µM. Moreover, the GI50 in assay [13] was 22.5 µM; in assay [14] it was greater than 100 µM.

For `O=C(Nc1sc2c(c1C(=O)NNc1ccccc1)CCCCC2)NS(=O)(=O)c1ccccc1`, the GI50 in assay [1] is greater than 100 µM; in assay [2] it was 6.3 µM; in assay [3], greater than 100 µM; in assay [4] it was greater than 100 µM; in [5], 18.6 µM; in assay [6], 16 µM. Moreover, the concentration for 50% growth inhibition (GI50) is 7 µM in [7]; 30.9 µM in assay [8]; 32.3 µM in assay [9]; 15.2 µM in assay [10]; 26.3 µM in assay [11]; greater than 100 µM in assay [12]. The results for the GI50 in assay [13] and in assay [14] were 18.5 µM and 15.2 µM, respectively.

`CCCCNC(=O)c1c(NC(=O)NS(=O)(=O)c2ccccc2)sc2c1CCCCC2`: the GI50 in assay [5] is greater than 100 µM; in assay [6], 30.3 µM; in [7] it was 65.2 µM; in [8], 85.3 µM; in [9], 76.7 µM; in [10], greater than 100 µM. For the same compound, the concentration for 50% growth inhibition (GI50) worked out at 72.3 µM in assay [11], 92.6 µM in assay [12] and 85.2 µM in [13].

For `O=C(Nc1sc2c(c1C(=O)NNc1ccc(Cl)cc1)CCCCC2)NS(=O)(=O)c1ccccc1`, the GI50 in assay [1] is greater than 100 µM; in [2], 2.9 µM; in assay [3] it was greater than 100 µM; in assay [4] it was 8.3 µM; in assay [5], 30.6 µM; in [6], 8.6 µM. The GI50 in [7] is 1.2 µM; in [8] it was 12 µM; in assay [9], 4.2 µM; in assay [10], 7.5 µM; in assay [11], greater than 100 µM; in [12], 14.5 µM. Further, the GI50 in assay [13] is 5.9 µM; in [14] it was greater than 100 µM.

Turning to `CCCNC(=O)c1c(NC(=O)NS(=O)(=O)c2ccccc2)sc2c1CCCCC2`, the GI50 in assay [1] was 6.2 µM; in assay [2], greater than 100 µM; in assay [3], greater than 100 µM; in assay [4] it was greater than 100 µM; in [5] it was 42.2 µM; in [6], 54.2 µM. Also, the GI50 is 85.3 µM in assay [7]; 72.5 µM in assay [8]; 65.3 µM in assay [9]; 76.5 µM in [10]; 80.3 µM in assay [11]; 90.2 µM in [12]. Further, the GI50 in [13] was 70.3 µM; in assay [14], greater than 100 µM.

Take `O=C(Nc1sc2c(c1C(=O)N1CCN(c3ccccc3)CC1)CCCCC2)NS(=O)(=O)c1ccccc1`: the GI50 in assay [1] was greater than 100 µM; in assay [2], 16.9 µM; in assay [3], greater than 100 µM; in assay [4], greater than 100 µM; in assay [5] it was greater than 100 µM; in assay [6], 36.2 µM. Further, the GI50 in assay [7] turned out to be 11.5 µM; in assay [8], 55.8 µM; in assay [9], 52.3 µM; in assay [10], 36.2 µM; in assay [11], 65.2 µM; in assay [12], 60.3 µM. Further, the figures for the GI50 in assay [13] and in assay [14] were 58.2 µM and 11.9 µM, respectively.

In the case of `O=C(Nc1sc2c(c1C(=O)NNc1ccc(Br)cc1)CCCCC2)NS(=O)(=O)c1ccccc1`, the GI50 in assay [1] was greater than 100 µM; in assay [2], 1.6 µM; in assay [3], greater than 100 µM; in assay [4], greater than 100 µM; in [5], greater than 100 µM; in assay [6] it was 11.5 µM. The GI50 in assay [7] was 1.6 µM; in assay [8] it was 25.5 µM; in assay [9], 31.3 µM; in assay [10] it was 10.2 µM; in [11], 11.5 µM; in assay [12], greater than 100 µM. Besides, the GI50 in assay [13] was determined as 5.3 µM; in [14] it was 14.8 µM.

`CN1CCN(C(=O)c2c(NC(=O)NS(=O)(=O)c3ccccc3)sc3c2CCCCC3)CC1`: the 50% growth inhibitory concentration (GI50) is greater than 100 µM in [1]; 15.3 µM in assay [2]; greater than 100 µM in assay [3]; greater than 100 µM in [4]; greater than 100 µM in [5]; 22.3 µM in assay [6]. The GI50 in [7] was found to be 9.2 µM; in assay [8], 56.2 µM; in assay [9], 61.2 µM; in assay [10], 31.3 µM; in [11], 42.3 µM; in [12], 80.2 µM. In addition, the GI50 in assay [13] was 49.2 µM; in [14], greater than 100 µM.
